According to ChEMBL document CHEMBL1275595, “Antimicrobial activity of a halocidin-derived peptide resistant to attacks by proteases” (2010):
Activity calls are given as the source filed them. The rule behind the calls is not given here. Bridge positions count the residues as written; N and C are the ends. Peptide text beside a SMILES is read from it. I, II: the chains in the order shown.

Test system: Staphylococcus aureus
Experiment: Antimicrobial activity against methicillin-resistant Staphylococcus aureus CCARM 3696 by radial diffusion assay
Format: functional, organism-based
Method in brief: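 Radial diffusion. Washed mid-log MRSA (4 × 10^6 CFU) was mixed into 10 ml underlay of 1% agarose and 0.03% TSB in 9 mM NaP/1 mM sodium citrate, pH 7.4. Wells 3 mm wide received 5 μl of peptide at 200 μg/ml in 0.01% acetic acid. After 3 h at 37°C, a 1% agarose/6% TSB overlay was added and plates were incubated overnight. Clear zone diameter was read in units, 0.1 mm = 1 unit.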

Row | Structure (SMILES) | Activity
1 | CC(C)C[C@H](NC(=O)CNC(=O)[C@H](Cc1cnc[nH]1)NC(=O)[C@H](Cc1cnc[nH]1)NC(=O)[C@H](CC(C)C)NC(=O)[C@H](CC(C)C)NC(=O)[C@H](C)NC(=O)[C@H](CCCCN)NC(=O)[C@H](CCCCN)NC(=O)[C@H](Cc1c[nH]c2ccccc12)NC(=O)[C@@H](N)CCCCN)C(=O)N[C@@H](CC(N)=O)C(=O)N[C@@H](CSSC[C@H](NC(=O)[C@H](CC(N)=O)NC(=O)[C@H](CC(C)C)NC(=O)CNC(=O)[C@H](Cc1cnc[nH]1)NC(=O)[C@H](Cc1cnc[nH]1)NC(=O)[C@@H](N)CC(C)C)C(=O)N[C@@H](C)C(=O)N[C@@H](CCCCN)C(=O)NCC(=O)N[C@H](C(=O)N[C@@H](CC(C)C)C(=O)N[C@@H](C)C(N)=O)C(C)C)C(=O)N[C@@H](C)C(=O)N[C@@H](CCCCN)C(=O)NCC(=O)N[C@H](C(=O)N[C@@H](CC(C)C)C(=O)N[C@@H](C)C(N)=O)C(C)C (I: H-KWKKALLHHGLNCAKGVLA-NH2 / II: H-LHHGLNCAKGVLA-NH2; disulfide I:13-II:7) | Active
2 | CC(C)C[C@H](NC(=O)CNC(=O)[C@H](Cc1cnc[nH]1)NC(=O)[C@H](Cc1cnc[nH]1)NC(=O)[C@H](CC(C)C)NC(=O)[C@H](CC(C)C)NC(=O)[C@H](C)NC(=O)[C@H](CCCCN)NC(=O)[C@@H](N)CCCCN)C(=O)N[C@@H](CC(N)=O)C(=O)N[C@@H](CSSC[C@H](NC(=O)[C@H](CC(N)=O)NC(=O)[C@H](CC(C)C)NC(=O)CNC(=O)[C@H](Cc1cnc[nH]1)NC(=O)[C@@H](N)Cc1cnc[nH]1)C(=O)N[C@@H](C)C(=O)N[C@@H](CCCCN)C(=O)NCC(=O)N[C@H](C(=O)N[C@@H](CC(C)C)C(=O)N[C@@H](C)C(N)=O)C(C)C)C(=O)N[C@@H](C)C(=O)N[C@@H](CCCCN)C(=O)NCC(=O)N[C@H](C(=O)N[C@@H](CC(C)C)C(=O)N[C@@H](C)C(N)=O)C(C)C (I: H-KKALLHHGLNCAKGVLA-NH2 / II: H-HHGLNCAKGVLA-NH2; disulfide I:11-II:6) | inactive
3 | CC(C)C[C@H](NC(=O)CNC(=O)[C@H](Cc1cnc[nH]1)NC(=O)[C@H](Cc1cnc[nH]1)NC(=O)[C@H](CC(C)C)NC(=O)[C@H](CC(C)C)NC(=O)[C@H](C)NC(=O)[C@H](CCCCN)NC(=O)[C@H](CCCCN)NC(=O)[C@H](Cc1c[nH]c2ccccc12)NC(=O)[C@@H](N)CCCCN)C(=O)N[C@@H](CC(N)=O)C(=O)N[C@@H](CSSC[C@H](NC(=O)[C@H](CC(N)=O)NC(=O)[C@H](CC(C)C)NC(=O)CNC(=O)[C@H](Cc1cnc[nH]1)NC(=O)[C@@H](N)Cc1cnc[nH]1)C(=O)N[C@@H](C)C(=O)N[C@@H](CCCCN)C(=O)NCC(=O)N[C@H](C(=O)N[C@@H](CC(C)C)C(=O)N[C@@H](C)C(N)=O)C(C)C)C(=O)N[C@@H](C)C(=O)N[C@@H](CCCCN)C(=O)NCC(=O)N[C@H](C(=O)N[C@@H](CC(C)C)C(=O)N[C@@H](C)C(N)=O)C(C)C (I: H-KWKKALLHHGLNCAKGVLA-NH2 / II: H-HHGLNCAKGVLA-NH2; disulfide I:13-II:6) | Active
4 | CC(C)C[C@H](NC(=O)CNC(=O)[C@H](Cc1cnc[nH]1)NC(=O)[C@H](Cc1cnc[nH]1)NC(=O)[C@H](CC(C)C)NC(=O)[C@H](CC(C)C)NC(=O)[C@H](C)NC(=O)[C@H](CCCCN)NC(=O)[C@H](CCCCN)NC(=O)[C@H](Cc1c[nH]c2ccccc12)NC(=O)[C@@H](N)CCCCN)C(=O)N[C@@H](CC(N)=O)C(=O)N[C@@H](CSSC[C@H](NC(=O)[C@H](CC(N)=O)NC(=O)[C@H](CC(C)C)NC(=O)CNC(=O)[C@H](Cc1cnc[nH]1)NC(=O)[C@H](Cc1cnc[nH]1)NC(=O)[C@H](CC(C)C)NC(=O)[C@H](CC(C)C)NC(=O)[C@H](C)NC(=O)[C@H](CCCCN)NC(=O)[C@@H](N)CCCCN)C(=O)N[C@@H](C)C(=O)N[C@@H](CCCCN)C(=O)NCC(=O)N[C@H](C(=O)N[C@@H](CC(C)C)C(=O)N[C@@H](C)C(N)=O)C(C)C)C(=O)N[C@@H](C)C(=O)N[C@@H](CCCCN)C(=O)NCC(=O)N[C@H](C(=O)N[C@@H](CC(C)C)C(=O)N[C@@H](C)C(N)=O)C(C)C (I: H-KWKKALLHHGLNCAKGVLA-NH2 / II: H-KKALLHHGLNCAKGVLA-NH2; disulfide I:13-II:11) | Active
